From PubChem
Pf Dd2 growth – blocks growth of Plasmodium falciparum Dd2 parasites. P. falciparum Dd2 growth, SYBR Green, 72 h; hits give low values. activity change, % at 10 µM. hit rate 2.3% among 94,000; in the data active means activity change below about -80%; inconclusive means no clear call, values can overlap the other calls
IDH1 R132H inh – inhibitors of human IDH1 R132H | O75874 | IDH1 R132H reductase, diaphorase/resazurin fluorescence, 60 min | inhibition, % at 10 µM | hit rate 0.18% among 70,000; in the data active means inhibition above about 34%; inconclusive means no clear call, values can overlap the other calls; inactive means below about 11%;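 further: 0% = DMSO and 100% = no enzyme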
Target sequence (O75874 whole entry R132H): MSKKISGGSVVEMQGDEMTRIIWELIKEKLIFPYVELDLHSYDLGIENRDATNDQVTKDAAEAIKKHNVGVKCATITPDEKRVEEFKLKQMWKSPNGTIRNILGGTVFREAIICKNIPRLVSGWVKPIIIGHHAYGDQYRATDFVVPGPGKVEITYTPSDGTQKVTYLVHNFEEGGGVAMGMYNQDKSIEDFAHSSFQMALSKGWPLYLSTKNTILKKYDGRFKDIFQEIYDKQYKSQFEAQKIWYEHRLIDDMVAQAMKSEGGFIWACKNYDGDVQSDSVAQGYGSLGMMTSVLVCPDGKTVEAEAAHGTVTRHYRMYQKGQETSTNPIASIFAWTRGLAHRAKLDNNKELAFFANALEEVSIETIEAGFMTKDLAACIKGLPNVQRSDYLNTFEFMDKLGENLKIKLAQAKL
T cruzi growth-1 – T. cruzi proliferation inhibition. inhibition, % at 8.34 µM. T. cruzi beta-gal in NIH3T3, GalScreen luminescence, 90 h. hit rate 5.9% among 77,000;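 active means mean inhibition above about 93%, with at least 55% of replicates each passing it, limit read from the data, passing the limit was not always enough; inconclusive means only one of those two conditions holds; inactive means neither condition holds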
KDM4C inh – KDM4C (human) demethylase inhibition; Q9H3R0; GST-KDM4C 2-372, H3K9me3 peptide, LANCE TR-FRET; inhibition, % at 12.5 µM; hit rate 0.15% among 96,000; AID 720574;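 active means mean replicate inhibition above about 25%, with at least 55% of replicates also reaching it, limit read from the data, passing the limit was not always enough; inconclusive means only one of those two conditions met; inactive means neither condition met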
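System: N-terminal GST-fused human GASC-1 (KDM4C) fragment, residues 2-372 / Amount: 10 nM GST-KDM4C in enzyme reaction / Also added: H3K9me3 peptide with Fe(II)/2OG / Times: 30 min demethylation and 1 h detection at room temperature / Signal: LANCE TR-FRET / Read-out basis: Fall in 671/618 emission ratio as inhibition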
T cruzi growth-2 – inhibitors of T. cruzi proliferation; shares compounds with T cruzi growth-1; T. cruzi beta-gal in NIH3T3, GalScreen luminescence, 90 h; inhibition, % at 8.35 µM; hit rate 72% among 5,600; AID 651739;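 active means mean replicate inhibition above about 95% and at least 55% of replicates individually reaching it, limit read from the data; inconclusive means only one of the two criteria is met; inactive means neither criterion is met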
T cruzi growth-3 – Trypanosoma cruzi proliferation inhibition. T. cruzi beta-gal in NIH3T3, GalScreen luminescence, 90 h. hit rate 21% among 5,600. AID 651740. shares compounds with T cruzi growth-1. inhibition, % at 2.09 µM;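 active means mean inhibition above about 95%, with at least 55% of replicates also reaching it, limit read from the data; inconclusive means meets just one of the two conditions; inactive means meets neither condition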;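 further: plate controls were neutral control median for no effect and positive control median for full effect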
NIH3T3 tox – kills mouse NIH/3T3 fibroblasts. hit rate 14% among 5,600. NIH/3T3 viability, CellTiter-Glo ATP luminescence, 90 h. cytotoxicity (signal decrease), % at 8.35 µM. AID 651742. shares compounds with T cruzi growth-1;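 active means mean signal decrease across replicates above about 35% based on untreated-well scatter, with enough replicates individually passing, limit read from the data; inconclusive means no rule stated though some were filed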;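 further: 0% = median of neutral control wells and 100% = median of positive control wells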
NIH3T3 tox 2 – kills mouse NIH/3T3 fibroblasts | shares compounds with T cruzi growth-1 | inhibition, % at 24.9 µM | hit rate 56% among 5,600 | AID 651744 | NIH/3T3 viability, CellTiter-Glo ATP luminescence, 90 h;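 active means mean loss of cell viability signal at or above a set limit, and enough replicates individually reaching it; inconclusive means meets only the mean limit or only the replicate share; inactive means meets neither condition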;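 further: 0% = median of neutral control wells and 100% = median of positive control wells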
* hit, by the source's call; ? = inconclusive; · = no result shown; ! = a repeat was not active. Shown are actives, neighbours in structure and some others; about 5.9% of the full set was active somewhere.

SMILES	Pf Dd2 growth	IDH1 R132H inh	T cruzi growth-1	KDM4C inh	T cruzi growth-2	T cruzi growth-3	NIH3T3 tox	NIH3T3 tox 2
COc1ccc(NC(=O)C(=O)NCC(=O)Nc2ccccc2OC)cc1	·	0	·	·	·	·	·	·
C[C@@H]1CCCCO[C@H](CN(C)C(=O)C2CCCCC2)[C@@H](C)CN([C@H](C)CO)C(=O)c2cc(N(C)C)ccc2O1	-3	0	103*!	2	52	32	8	-9
OC[C@@H]1[C@@H](c2ccc(-c3cccc(F)c3)cc2)[C@H]2CN(Cc3cncnc3)CCCCN12	-6	·	60	0	·	·	·	·
Cc1c(Br)c([N+](=O)[O-])nn1CC(=O)Nc1sc2c(c1C#N)CCCC2	·	0	·	·	·	·	·	·
C[C@@H]1CCCCO[C@H](CN(C)C(=O)Nc2cccc3ccccc23)[C@@H](C)CN([C@H](C)CO)C(=O)c2cc(NS(=O)(=O)c3ccc(Cl)cc3)ccc2O1	-49	-1	89	0	·	·	·	·
CCn1c(SCC(=O)Nc2ccccc2C(F)(F)F)nnc1-c1cccc(C)c1	·	0	·	·	·	·	·	·
CC(=O)N(C)c1ccc(NC(=O)COc2ccc([N+](=O)[O-])cc2)cc1	·	0	·	·	·	·	·	·
COC(=O)C[C@@H]1CC[C@@H]2[C@@H](COc3ccc(NS(=O)(=O)c4cccc(F)c4)cc3C(=O)N2C)O1	19	·	19	2	·	·	·	·
C[C@@H]1CCCCO[C@@H](CN(C)Cc2ccc3c(c2)OCO3)[C@H](C)CN([C@@H](C)CO)C(=O)c2cc(NC(=O)Nc3ccc4c(c3)OCO4)ccc2O1	-65	·	103*	-1	99*	20	19	21
CC(C)(C)c1ccc(C(=O)Nc2ccc(NC(=O)COc3ccc([N+](=O)[O-])cc3)cc2)cc1	·	1	·	·	·	·	·	·
Cc1ccc(S(=O)(=O)Nc2ccc3c(c2)C(=O)N([C@@H](C)CO)C[C@H](C)[C@@H](CN(C)S(=O)(=O)c2ccc(C)cc2)OCCCC[C@H](C)O3)cc1	-76	·	106*	-1	108*	85	-19	-17
C[C@@H]1CN([C@@H](C)CO)C(=O)Cc2cc(NC(=O)Nc3ccc4c(c3)OCO4)ccc2O[C@@H]1CN(C)Cc1ccc(Oc2ccccc2)cc1	-5	·	4	-1	·	·	·	·
CN1C(=O)c2cc(NS(=O)(=O)c3ccc(F)cc3)ccc2OC[C@H]2O[C@H](CC(=O)O)CC[C@H]21	5	·	97*	4	?	28	12	-41
CC(C)C#Cc1ccc2c(c1)O[C@H](CN(C)C(=O)C1CCCCC1)[C@@H](C)CN([C@H](C)CO)S2(=O)=O	-57	·	68	-3	·	·	·	·
C=CCN1C(=O)[C@]2(O[C@H](CCO)[C@@H]([Si](C)(C)c3ccc(OC)cc3)[C@@H]2C)c2cc(NC(=O)[C@H](C)O)ccc21	·	0	·	·	·	·	·	·
O=C(c1ccc2c(c1)OCO2)N1CCCCN2[C@@H](CO)[C@@H](c3ccc(-c4ccccc4)cc3)[C@@H]2C1	-11	·	104*	0	100*	67	?	102*
CCCC#Cc1ccc([C@@H]2[C@H](C#N)N(C(=O)C3CCC3)[C@H]2CO)cc1	-46	·	?	0	101*	105*	26	30*
C[C@H]1CN([C@@H](C)CO)C(=O)c2cccc(NC(=O)Nc3ccccc3)c2O[C@H]1CN(C)C(=O)Nc1ccc2c(c1)OCO2	-17	4	21	1	·	·	·	·
Cc1ccc(S(=O)(=O)N(C)C[C@@H]2Oc3ncc(/C=C/c4ccccc4)cc3C(=O)N([C@H](C)CO)C[C@@H]2C)cc1	-70	-1	120*	2	102*	92	25	54*
Cc1ccc(S(=O)(=O)Nc2ccc3c(c2)C(=O)N([C@H](C)CO)C[C@@H](C)[C@H](CN(C)C(=O)Nc2ccc(F)cc2)OCCCC[C@H](C)O3)cc1	-76	0	100*	-1	106*	47	-38	16
Cc1ccc(CCC(=O)Nc2cc(Cl)cc(Cl)c2)o1	·	0	·	·	·	·	·	·
COC1OC2c3cc4c(cc3CCN(C)C2c2ccc3c(c21)OCO3)OCO4 (stereo not given)	·	0	·	·	·	·	·	·
N#C[C@@H]1[C@@H](c2ccc(-c3ccc(F)cc3)cc2)[C@@H](CO)N1c1nc(-c2ccccc2)cs1	-40	·	105*	-3	108*	96*	16	13
COc1ccc(NC(=O)Nc2ccc3c(c2)C(=O)N([C@@H](C)CO)C[C@@H](C)[C@H](CN(C)Cc2ccc(C(F)(F)F)cc2)O3)cc1	-11	3	111*	-1	104*	-7	?	97*
COc1ccc(-c2ccc3c(c2)O[C@H](CN(C)C(C)=O)[C@@H](C)CN([C@@H](C)CO)S3(=O)=O)cc1	0	0	50	9	·	·	·	·
SMILES	Pf Dd2 growth	IDH1 R132H inh	T cruzi growth-1	KDM4C inh	T cruzi growth-2	T cruzi growth-3	NIH3T3 tox	NIH3T3 tox 2
COc1cccc(-c2ccc3c(c2)O[C@H](CN(C)C(=O)C2CCCCC2)[C@@H](C)CN([C@H](C)CO)S3(=O)=O)c1	-64	-3	99*	-2	101*	78	28	43*
C[C@@H]1CN([C@H](C)CO)C(=O)c2cccc(NC(=O)c3ccc(-c4nccs4)cc3)c2O[C@H]1CN(C)C(=O)Nc1ccc(C(F)(F)F)cc1	-11	·	115*	?	100*	72	28	72*
O=C(CCCCCCC(=O)Nc1ccccc1O)N/N=C/c1cc2c(cc1Br)OCO2	·	1	·	·	·	·	·	·
CC(C)(C)c1ccc(-c2nnc(SCC(=O)Nc3ccccc3)n2-c2ccccc2)cc1	·	0	·	·	·	·	·	·
C[C@H]1CN([C@@H](C)CO)S(=O)(=O)c2ccc(C#CC3CCCCC3)cc2O[C@@H]1CN(C)C	-48	-1	109*	-3	109*	81	18	104*
COc1ccccc1S(=O)(=O)N(C)C[C@H]1Oc2cc(Br)ccc2S(=O)(=O)N([C@H](C)CO)C[C@H]1C	-19	·	·	-1	·	·	·	·
c1ccc(-c2noc(CSc3nnc(C4CC4)n3-c3ccccc3)n2)cc1	·	0	·	·	·	·	·	·
Cc1ccc(-c2ccc([C@@H]3[C@H](CO)N4CCCCN(S(=O)(=O)c5cccc(C)c5)C[C@@H]34)cc2)cc1	-79	·	108*	·	?	98*	34	104*
Cc1ccc(S(=O)(=O)Nc2ccc3c(c2)C(=O)N([C@H](C)CO)C[C@H](C)[C@H](CN(C)CC2CCCCC2)OCCCC[C@H](C)O3)cc1	-58	0	?	4	100*	94	8	102*
C[C@@H]1CN([C@H](C)CO)S(=O)(=O)c2ccc(C3=CCCCC3)cc2O[C@@H]1CN(C)Cc1ccccc1	-62	2	125*	-1	97*	102*	26	105*
